KCNQ1 pot: potentiators or activators of KCNQ1 channel, primary screen, cell-based, thallium flux, high-throughput; Potassium voltage-gated channel subfamily KQT member 1 (Homo sapiens), P51787; hit rate 0.35% among 310,000; AID 2648, 2010; B-score at 10 µM; CHO-K1 KCNQ1, thallium flux FluxOR fluorescence; active compounds read high;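 active = fluorescence ratio B-score, a plate-corrected score, at least three library SD, with initial intensity B-score within 5 SD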
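Doses: Single concentration per compound, DMSO matched to controls | Test system: KCNQ1-transfected CHO-K1 cells | Timing: 90 min dye loading and 20 min compound exposure, both at room temperature | Measured by: Kinetic FluxOR thallium fluorescence, 10-s 1-Hz baseline, 110-s post-stimulus read | Medium: Assay buffer with matched DMSO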
KCNQ1 block: inhibitors of human KCNQ1 channel, primary screen, cell-based, thallium flux, high-throughput; B-score at 10 µM; hit rate 1.3% among 310,000; Potassium voltage-gated channel subfamily KQT member 1 (Homo sapiens), P51787; CHO-K1 KCNQ1, FluxOR thallium flux fluorescence; active compounds read high;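 active = compounds whose thallium flux B-score, printed positive for inhibition, exceeds three library SD while starting fluorescence stays within three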;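 also: channel opened by potassium depolarization with thallium stimulus after 20 min compound exposure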
Kir21 block: inhibitors of mouse Kir2.1 inward-rectifier potassium channel. Inward rectifier potassium channel 2 (Mus musculus), P35561. HEK293-Kir2.1, FluxOR thallium flux fluorescence; active compounds read low. B-score at 10 µM. hit rate 0.85% among 310,000. AID 1672, 2009;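 active = fluorescence ratio B-score at or below minus 3 SD of library scores, with starting-brightness B-score within 2 SD, cut at about -4.2 in these data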;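 also: channel flux triggered by added potassium and thallium sulfate stimulus; B-score of peak minus minimum fluorescence over baseline after thallium stimulus; more negative B-score means stronger Kir2.1 block with less thallium influx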
Target sequence (P35561 whole entry, looked up): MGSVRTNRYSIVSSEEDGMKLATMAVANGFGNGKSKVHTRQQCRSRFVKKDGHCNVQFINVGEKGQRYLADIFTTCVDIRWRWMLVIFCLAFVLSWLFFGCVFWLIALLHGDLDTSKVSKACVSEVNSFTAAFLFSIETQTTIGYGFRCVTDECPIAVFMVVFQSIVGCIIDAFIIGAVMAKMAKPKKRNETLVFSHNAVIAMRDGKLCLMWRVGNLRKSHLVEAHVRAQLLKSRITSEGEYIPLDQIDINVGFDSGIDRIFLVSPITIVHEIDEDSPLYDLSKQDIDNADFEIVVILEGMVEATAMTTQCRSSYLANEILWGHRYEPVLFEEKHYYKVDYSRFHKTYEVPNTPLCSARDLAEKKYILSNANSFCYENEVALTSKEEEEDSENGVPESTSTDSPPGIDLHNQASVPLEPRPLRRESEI
hERG rescue: hERG rescue from dofetilide block, primary screen, cell-based, CHO-hERG, FluxOR thallium flux, dofetilide IC70. activation (rescue from dofetilide block), less the hit threshold, % at 10 µM. dofetilide IC70 present. Voltage-gated inwardly rectifying potassium channel KCNH2 (Homo sapiens), Q12809. hit rate 0.51% among 310,000;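 active = activation above the mean of controls blocked by dofetilide plus 5 SD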;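 also: thallium influx through hERG after potassium depolarization seen as dye fluorescence rise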
KCNK9 block: KCNK9 potassium channel inhibitors, primary screen, HEK293 cells, thallium flux. Potassium channel subfamily K member 9 (Homo sapiens), Q9NPC2. B-score at 10 µM. FluxOR thallium flux fluorescence; active compounds read low. hit rate 1.2% among 310,000;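 active = ratio B-score over 3 SD below the library mean, with starting fluorescence within 5 SD of its mean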;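 also: negative B-score means less thallium flux so channel inhibition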
KCNK3 block: human KCNK3 channel inhibitors, primary screen, CHO cells, FluxOR thallium flux, B-score | Potassium channel subfamily K member 3 (Homo sapiens), O14649 | AID 602410, 2012 | B-score at 10 µM | hit rate 0.84% among 340,000 | FluxOR fluorescence; active compounds read low;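 active = B-score under library mean minus 4 SD, starting fluorescence ratio at most library mean plus 5 SD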;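 also: more negative B-score means stronger inhibition of thallium flux through KCNK3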
KCNK3 confirm: retest of human KCNK3 channel inhibitors, confirmation, CHO cells, FluxOR thallium flux, triplicate. shares compounds with KCNK3 block. FluxOR fluorescence; 0% buffer, 100% carvedilol maximal block. ratio percent of control, % at 10 µM. hit rate 99% among 2,400. AID 651638, 2012;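 active = ratio percent of control, averaged over triplicates, above buffer control mean plus 5 SD, cut at about 64% in these data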;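 also: ratio is the fluorescence rise from min to max over baseline after thallium stimulus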
KCNK3 uninduced: thallium flux inhibition in non-induced cells, primary screen, counter-screen for KCNK3 inhibitor project, cell-based, non-induced KCNK3 line, FluxOR thallium, triplicate. hit rate 40% among 2,400. non-induced KCNK3 parental cells; active compounds read low. thallium flux ratio (lower = more inhibition) at 10 µM. shares compounds with KCNK3 block. AID 651747, 2012;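 active = thallium flux ratio, averaged over three wells, more than 5 SD below the buffer control mean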;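 also: host cells are CHO cells without KCNK3 induction; ratio is peak minus trough fluorescence over baseline then normalized to buffer controls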
* = called active by the depositor. An excerpt weighted towards active compounds, which were near 3.8% of everything screened.

For Cn1nnc(-c2ccc(OCc3ccccc3F)cc2)n1 the results were KCNQ1 pot inactive, KCNQ1 block inactive, Kir21 block 0.53, hERG rescue -3, KCNK9 block inactive and KCNK3 block inactive.
Screening COc1cc(/C=N/O)ccc1OCc1ccc(Cl)cc1 returned KCNQ1 pot inactive, KCNQ1 block inactive, Kir21 block -0.47, hERG rescue -6 and KCNK9 block inactive.
`CC(C)(CNC(=S)NCCc1ccccc1)CNC(=S)NCCc1ccccc1` gave KCNQ1 pot inactive, KCNQ1 block 14*, Kir21 block 1.8, hERG rescue -19, KCNK9 block inactive, KCNK3 block -9.4*, KCNK3 confirm 116* and KCNK3 uninduced 0.1*.
Screening Cc1ccc(NC(=O)c2ccc(Cl)c(N3C(=O)CCC3=O)c2)cc1 returned KCNQ1 pot inactive, KCNQ1 block inactive, Kir21 block 0.16, hERG rescue -7, KCNK9 block inactive and KCNK3 block inactive.
`COCCc1ncc(CN2CCCC(C(=O)Nc3cccc(-c4cccc(C)c4)c3)C2)cn1` (stereo not given) gave KCNQ1 pot inactive, KCNQ1 block inactive, Kir21 block -0.18, hERG rescue -11, KCNK9 block inactive, KCNK3 block -9*, KCNK3 confirm 91* and KCNK3 uninduced inactive.
For O=C(NCc1ccccc1)c1cccc(NC(=O)C2CCCC2)c1 the results were KCNK3 block inactive.
Cc1ccc(OCC(=O)NNC(=O)c2ccccc2OCc2c(C)noc2C)cc1 was read as KCNQ1 pot inactive, KCNQ1 block inactive, Kir21 block 0.02, hERG rescue -13, KCNK9 block inactive, KCNK3 block -8.7*, KCNK3 confirm 94* and KCNK3 uninduced inactive.
`COc1cc(/C=C2\SC(c3ccc(C)cc3)=NC2=O)ccc1O` gave KCNQ1 pot inactive, KCNQ1 block inactive, Kir21 block -0.1, hERG rescue -4, KCNK9 block inactive, KCNK3 block -9.4*, KCNK3 confirm 142* and KCNK3 uninduced 0.099*.
For CCOCCCNC(=O)/C(C#N)=C/c1ccc(Cl)c([N+](=O)[O-])c1 the results were KCNQ1 pot inactive, KCNQ1 block inactive, Kir21 block 0.92, hERG rescue -22, KCNK9 block inactive, KCNK3 block -9.1*, KCNK3 confirm 122* and KCNK3 uninduced 0.12*.
`COc1ccc(CN2C(=O)c3cccc4cccc2c34)cc1F` gave KCNQ1 pot inactive, KCNQ1 block inactive, Kir21 block -0.16, hERG rescue -9, KCNK9 block inactive, KCNK3 block -9.3*, KCNK3 confirm 90* and KCNK3 uninduced inactive.
CC(=O)c1sc(-c2ccc(F)cc2)cc1NS(=O)(=O)c1ccccc1 was read as KCNQ1 pot inactive, KCNQ1 block inactive, Kir21 block 1.9, hERG rescue -6, KCNK9 block inactive and KCNK3 block inactive.
`COCCN(CCOC)S(=O)(=O)c1ccc(C(=O)Nc2ccc(S(=O)(=O)Nc3nccc(C)n3)cc2)cc1` gave KCNQ1 pot inactive, KCNQ1 block inactive, Kir21 block 1.2, hERG rescue -1, KCNK9 block inactive, KCNK3 block -8.9*, KCNK3 confirm 70* and KCNK3 uninduced inactive.
For CCCC(=O)c1c[nH]c(C(=O)NCCc2ccccn2)c1 the results were KCNQ1 pot inactive, KCNQ1 block inactive, Kir21 block 0.84, hERG rescue -6, KCNK9 block inactive, KCNK3 block -11*, KCNK3 confirm 70* and KCNK3 uninduced inactive.
CCn1c(SCC(=O)Nc2nncs2)nnc1-c1ccco1 was read as KCNQ1 pot inactive, KCNQ1 block inactive, Kir21 block 0.79, hERG rescue -5, KCNK9 block inactive and KCNK3 block inactive.
Cc1sc(NC(=O)c2ccco2)nc1-c1ccc2c(c1)CC(C)N2C(=O)C1CC1 (stereo not given) was read as KCNQ1 pot inactive, KCNQ1 block 6*, Kir21 block -1.2, hERG rescue -20, KCNK9 block inactive, KCNK3 block -9.4*, KCNK3 confirm 101* and KCNK3 uninduced inactive.
Screening Cc1ccc(C23CC4CC(CC(C(=O)NN)(C4)C2)C3)cc1 returned KCNQ1 pot inactive, KCNQ1 block inactive, Kir21 block -0.29, hERG rescue -4, KCNK9 block inactive and KCNK3 block inactive.
`Cc1noc(C)c1S(=O)(=O)Nc1ccc(C(=O)N2CCc3ccccc3C2)cc1` gave KCNQ1 pot inactive, KCNQ1 block inactive, Kir21 block 0.22, hERG rescue -6, KCNK9 block inactive, KCNK3 block -9.1*, KCNK3 confirm 60* and KCNK3 uninduced inactive.
`COc1ccc(CCNC(=O)C2CCN(S(=O)(=O)c3ccc4nc5c(c(C(=O)O)c4c3)CCCC5)CC2)cc1OC` gave KCNQ1 pot inactive, KCNQ1 block inactive, Kir21 block -0.69, hERG rescue 1, KCNK9 block inactive and KCNK3 block inactive.
CC(C)c1nc(CNC(=O)C2CCC(=O)N(CCc3cccc(F)c3)C2)cs1 (stereo not given) was read as KCNQ1 pot inactive, KCNQ1 block inactive, Kir21 block 0.45, hERG rescue -4, KCNK9 block inactive, KCNK3 block -11*, KCNK3 confirm 77* and KCNK3 uninduced inactive.
Screening COc1c(C(=O)Nc2ccc(Br)cn2)ccc2ccccc12 returned KCNQ1 pot inactive, KCNQ1 block inactive, Kir21 block 1.2, hERG rescue -2, KCNK9 block -7.2*, KCNK3 block -11*, KCNK3 confirm 97* and KCNK3 uninduced 0.16*.
